Starred links: 1 amine or outer side, 2 acyl side, 3 side chain; linkers in the order of their positions; H or OH if unused. Positions of bridges follow the written chain, without caps; N, C: chain ends. Non-standard residues stand in square brackets, D forms with d. Residues, ends and D or L forms follow the SMILES beside them. *: point of attachment. N(6-aminohexyl)Gly = O=C(CN(CCCCCCN[*:3])[*:1])[*:2]; NGly(3-aminopropyl) = O=C(CN(CCCN[*:3])[*:1])[*:2]; N(2-Aminoethyl)Gly = O=C(CN(CCN[*:3])[*:1])[*:2]; Adipoyl = O=C(CCCCC(=O)[*:2])[*:1]; Glutaryl = O=C(CCCC(=O)[*:2])[*:1]; X2 = CC(=O)NCCCN(CC(=O)[*:2])[*:1]; Gly(N(CH2)3NH2) = NCCCNCC(=O)O; Suc = O=C(CCC(=O)[*:2])[*:1]; X1 = CNC(=O)CCCCC(=O)*
What was measured:
Substance-K receptor [1] = biological target: T1, Substance-K receptor (Rattus norvegicus, UniProt P16610); assay: Effective concentration to activate Tachykinin receptor 2 in rat vas deferens (RVD)
T1 sequence (P16610 whole entry): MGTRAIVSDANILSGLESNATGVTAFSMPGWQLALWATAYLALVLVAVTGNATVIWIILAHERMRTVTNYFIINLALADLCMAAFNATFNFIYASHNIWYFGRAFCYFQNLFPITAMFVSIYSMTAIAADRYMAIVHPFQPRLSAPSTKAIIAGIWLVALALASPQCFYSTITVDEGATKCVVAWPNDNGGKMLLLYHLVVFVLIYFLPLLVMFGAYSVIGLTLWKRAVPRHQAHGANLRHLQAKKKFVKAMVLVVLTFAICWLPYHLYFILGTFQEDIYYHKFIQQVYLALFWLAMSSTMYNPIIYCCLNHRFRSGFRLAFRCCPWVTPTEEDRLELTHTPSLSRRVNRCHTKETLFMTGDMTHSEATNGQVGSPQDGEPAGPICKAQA

Neuromedin-K receptor [2] = biological target: T2, Neuromedin-K receptor (Rattus norvegicus, UniProt P16177); assay: Effective concentration to activate Tachykinin receptor 3 in rat portal vein(RPV).
T2 sequence (P16177 whole entry): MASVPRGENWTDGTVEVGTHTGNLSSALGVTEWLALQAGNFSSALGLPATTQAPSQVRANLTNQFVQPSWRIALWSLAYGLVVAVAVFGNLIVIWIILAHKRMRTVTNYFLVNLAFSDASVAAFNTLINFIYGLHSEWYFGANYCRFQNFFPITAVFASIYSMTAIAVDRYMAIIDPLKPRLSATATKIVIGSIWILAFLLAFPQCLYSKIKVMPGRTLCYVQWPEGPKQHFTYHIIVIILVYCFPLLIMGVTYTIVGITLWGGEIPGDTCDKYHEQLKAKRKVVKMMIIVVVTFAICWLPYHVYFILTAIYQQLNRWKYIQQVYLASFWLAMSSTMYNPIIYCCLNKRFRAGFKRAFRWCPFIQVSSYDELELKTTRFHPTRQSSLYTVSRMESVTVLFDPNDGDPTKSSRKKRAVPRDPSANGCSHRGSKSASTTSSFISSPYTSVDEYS
Summary of the method: (§1)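 Portal vein from rat killed by decapitation, mounted in a bath at 37 °C under about 0.5 g tension and equilibrated for 1 h. Peptides were then added at 20 min intervals to avoid receptor desensitization, and contractile responses were recorded.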

Substance-P receptor = Substance-P receptor (Cavia porcellus, UniProt P30547); assay: Effective concentration to activate Tachykinin receptor 1 in guinea pig ileum(GPI); type: tissue-based
Neuromedin-K receptor [3] = biological target: T2, Neuromedin-K receptor; assay: Effective concentration to activate Tachykinin receptor 3 in rat portal vein (RPV); summary of the method: as §1
Substance-K receptor [4] = biological target: T1, Substance-K receptor; assay: Effective concentration to activate Tachykinin receptor 2 in rat vas deferens(RVD)

Sequence of Substance-P receptor (P30547 whole entry): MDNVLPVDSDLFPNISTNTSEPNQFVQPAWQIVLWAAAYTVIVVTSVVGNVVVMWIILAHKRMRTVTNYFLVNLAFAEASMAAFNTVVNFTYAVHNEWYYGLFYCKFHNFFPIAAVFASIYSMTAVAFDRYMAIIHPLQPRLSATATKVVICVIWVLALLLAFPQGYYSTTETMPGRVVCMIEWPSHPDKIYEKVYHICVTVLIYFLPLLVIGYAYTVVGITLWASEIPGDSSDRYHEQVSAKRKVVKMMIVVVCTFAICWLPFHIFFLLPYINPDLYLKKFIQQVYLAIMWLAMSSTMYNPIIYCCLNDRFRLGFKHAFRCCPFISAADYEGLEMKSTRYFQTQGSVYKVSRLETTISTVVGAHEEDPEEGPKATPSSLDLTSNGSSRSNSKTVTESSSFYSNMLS

| Molecule | EC50 (Substance-K receptor [1]) [nM] | EC50 (Neuromedin-K receptor [2]) [nM] | EC50 (Substance-P receptor) [nM] | EC50 (Neuromedin-K receptor [3]) [nM] | EC50 (Substance-K receptor [4]) [nM] |
| --- | --- | --- | --- | --- | --- |
| CSCC[C@H](NC(=O)[C@H](CC(C)C)NC(=O)CN1CCCCCCNC(=O)CCC(=O)N[C@@H](CCCN=C(N)N)C(=O)N[C@@H](Cc2ccccc2)C(=O)N[C@@H](Cc2ccccc2)C1=O)C(N)=O (RFF[N(6-aminohexyl)Gly]LM-NH2; linker N-4 via Suc) | > 50000 | – | 160 | 1000 | – |
| CSCC[C@H](NC(=O)[C@H](CC(C)C)NC(=O)CN1CCCNC(=O)CCC(=O)N[C@@H](CCCN=C(N)N)C(=O)N[C@@H](Cc2ccccc2)C(=O)N[C@@H](Cc2ccccc2)C1=O)C(N)=O (RFF[NGly(3-aminopropyl)]LM-NH2; linker N-4 via Suc) | > 50000 | – | 180 | > 10000 | – |
| CSCC[C@H](NC(=O)[C@H](CC(C)C)NC(=O)CN(CCCN)C(=O)[C@H](Cc1ccccc1)NC(=O)[C@H](Cc1ccccc1)NC(=O)[C@H](CCCNC(=N)N)NC(C)=O)C(N)=O (Ac-RFF[Gly(N(CH2)3NH2)]LM-NH2) | > 100000 | – | 300 | 2000 | – |
| CSCC[C@H](NC(=O)[C@H](CC(C)C)NC(=O)CNC(=O)[C@H](Cc1ccccc1)N(C)C(=O)[C@H](Cc1ccccc1)NC(=O)[C@H](CC(=O)O)NC(=O)CCC(=O)O)C(N)=O [SENKTIDE] | > 200000 | – | 35000 | – | – |
| CSCC[C@H](NC(=O)[C@H](CC(C)C)NC(=O)CN1CCNC(=O)CCC(=O)N[C@@H](CCCNC(=N)N)C(=O)N[C@@H](Cc2ccccc2)C(=O)N[C@@H](Cc2ccccc2)C1=O)C(N)=O (RFF[N(2-Aminoethyl)Gly]LM-NH2; linker N-4 via Suc) | > 50000 | – | 4000 | > 10000 | – |
| CSCC[C@H](NC(=O)[C@H](CC(C)C)NC(=O)CN1CCNC(=O)CCC(=O)NCC(=O)N[C@@H](CCCN=C(N)N)C(=O)N[C@@H](Cc2ccccc2)C(=O)N[C@@H](Cc2ccccc2)C1=O)C(N)=O (GRFF[N(2-Aminoethyl)Gly]LM-NH2; linker N-5 via Suc) | > 50000 | – | > 10000 | > 10000 | – |
| CNC(=O)CCCCC(=O)N[C@@H](CCCNC(=N)N)C(=O)N[C@@H](Cc1ccccc1)C(=O)N[C@@H](Cc1ccccc1)C(=O)N(CCCNC(C)=O)CC(=O)N[C@@H](CC(C)C)C(=O)N[C@@H](CCSC)C(N)=O (X1-RFF[X2]LM-NH2) | – | 2000 | 400 | – | > 100000 |

The next molecules have a lower EC50 (Substance-P receptor) than those just listed; values first:

| EC50 (Substance-K receptor [1]) [nM] | EC50 (Neuromedin-K receptor [2]) [nM] | EC50 (Substance-P receptor) [nM] | EC50 (Neuromedin-K receptor [3]) [nM] | EC50 (Substance-K receptor [4]) [nM] | Molecule |
| --- | --- | --- | --- | --- | --- |
| > 200000 | > 50000 | 3 | – | – | Ac-RFFPLM-NH2 |
| > 200000 | – | 5 | > 10000 | – | CSCC[C@H](NC(=O)[C@H](CC(C)C)NC(=O)CN1CCCNC(=O)CCCCC(=O)N[C@@H](CCCN=C(N)N)C(=O)N[C@@H](Cc2ccccc2)C(=O)N[C@@H](Cc2ccccc2)C1=O)C(N)=O (RFF[NGly(3-aminopropyl)]LM-NH2; linker N-4 via Adipoyl) |
| > 50000 | – | 11 | > 10000 | – | CSCC[C@H](NC(=O)[C@H](CC(C)C)NC(=O)CN1CCCNC(=O)CCCC(=O)N[C@@H](CCCN=C(N)N)C(=O)N[C@@H](Cc2ccccc2)C(=O)N[C@@H](Cc2ccccc2)C1=O)C(N)=O (RFF[NGly(3-aminopropyl)]LM-NH2; linker N-4 via Glutaryl) |
| > 50000 | – | 60 | 1000 | – | CSCC[C@H](NC(=O)[C@H](CC(C)C)NC(=O)CN1CCCCCCNC(=O)CCCC(=O)N[C@@H](CCCN=C(N)N)C(=O)N[C@@H](Cc2ccccc2)C(=O)N[C@@H](Cc2ccccc2)C1=O)C(N)=O (RFF[N(6-aminohexyl)Gly]LM-NH2; linker N-4 via Glutaryl) |

Source: ChEMBL document CHEMBL1129266, “Synthesis and biological activity of NK-1 selective, N-backbone cyclic analogs of the C-terminal hexapeptide of substance P” (J Med Chem, 1996)
